Many of the other results were omitted from the sample, so hits are more common in it than they were.
E-selectin induc – E-selectin induction on HUVECs | 260,000 compounds, 0.37% hits | AID 686992 | P16581 | activation, % at 7.58 µM | HUVEC E-selectin immunofluorescence imaging; normalized: neutral wells 0, TNF-alpha wells 100;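 active = mean E-selectin-positive cell signal at least 10% of the positive control, reached in at least 60% of replicates, without over 20% cell loss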
Target sequence (P16581 whole entry, looked up): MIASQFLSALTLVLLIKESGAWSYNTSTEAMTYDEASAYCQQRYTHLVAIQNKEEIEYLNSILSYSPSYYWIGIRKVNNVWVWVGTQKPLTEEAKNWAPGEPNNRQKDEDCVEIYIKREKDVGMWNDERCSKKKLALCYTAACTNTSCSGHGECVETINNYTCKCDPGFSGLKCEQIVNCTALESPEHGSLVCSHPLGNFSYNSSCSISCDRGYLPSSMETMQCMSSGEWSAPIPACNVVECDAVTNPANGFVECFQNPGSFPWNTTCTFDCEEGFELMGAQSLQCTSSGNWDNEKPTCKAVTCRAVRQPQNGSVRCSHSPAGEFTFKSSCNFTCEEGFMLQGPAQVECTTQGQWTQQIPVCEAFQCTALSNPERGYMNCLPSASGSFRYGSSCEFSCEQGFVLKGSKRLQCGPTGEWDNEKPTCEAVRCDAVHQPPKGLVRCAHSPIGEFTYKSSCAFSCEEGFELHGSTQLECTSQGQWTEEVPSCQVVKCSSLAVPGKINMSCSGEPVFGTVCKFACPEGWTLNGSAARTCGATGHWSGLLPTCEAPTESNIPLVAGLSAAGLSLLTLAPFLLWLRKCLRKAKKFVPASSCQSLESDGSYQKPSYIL
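Read-out: % PE-positive cells | Test system: HUVEC | Doses: One compound dose added by pin transfer | Buffer or medium: EGM-2 over gelatin coat | Signal: Immunofluorescence imaging | Benchmarks: TNF-alpha, DMSO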
Xi reactivation – X-chromosome reactivation activator; XiGFP mouse fibroblasts, % GFP-positive cells imaging, 3 d; cells co-treated with 5-aza-dC sensitizer; scaled so ellipticine positive control = 100%; activation, % at 7.58 µM; 360,000 compounds, 0.055% hits;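 active = mean normalized replicate activation at least 10% and every replicate at or above 10%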
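Schedule: 3 d treatment, 15 min room-temperature fixation; system: 68-5-11 XiGFP fibroblast line; buffer or medium: DMEM plus 5-aza-dC sensitizer; control set: ellipticine 6 µM positive control; compound: one concentration, pinned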
Hits are given with their value.

Results for C[C@H]1CN([C@@H](C)CO)C(=O)c2cccc(NS(C)(=O)=O)c2O[C@H]1CN(C)Cc1ccc(Oc2ccccc2)cc1 ?
Xi reactivation: inactive

What do the screens show for `Cc1ccc(S(=O)(=O)N(C)C[C@H]2Oc3ccc(N(C)C)cc3C(=O)N([C@H](C)CO)C[C@@H]2C)cc1`?
E-selectin induc: inactive; Xi reactivation: inactive

Results for Cc1ccc(S(=O)(=O)N(C)C[C@@H]2Oc3ccc(N(C)C)cc3C(=O)N([C@H](C)CO)C[C@H]2C)cc1 ?
E-selectin induc: 36; Xi reactivation: inactive

How did O=C(c1ccccc1)N1CC(=O)N2[C@H](CO)[C@H](c3ccc(/C=C/c4ccccc4)cc3)[C@H]2C1 do in these assays?
Xi reactivation: inactive

How did C[C@@H]1CCCCO[C@@H](CN(C)S(C)(=O)=O)[C@@H](C)CN([C@H](C)CO)C(=O)c2cc(NC(=O)CCCN(C)C)ccc2O1 do in these assays?
E-selectin induc: 49; Xi reactivation: inactive

What do the screens show for `C[C@@H]1CN([C@H](C)CO)C(=O)c2cc(NC(=O)Nc3ccc(C(F)(F)F)cc3)ccc2O[C@@H]1CN(C)S(=O)(=O)c1ccccc1`?
E-selectin induc: inactive; Xi reactivation: inactive

Results for C[C@@H]1CN([C@H](C)CO)C(=O)c2cc(NS(=O)(=O)c3ccccc3)ccc2O[C@@H]1CN(C)C(=O)NC1CCCCC1 ?
E-selectin induc: 116.6; Xi reactivation: inactive

How did OC[C@H]1[C@H](c2ccc(C#Cc3ccccc3)cc2)[C@@H]2CN(CC3CCOCC3)CCCCN12 do in these assays?
E-selectin induc: inactive; Xi reactivation: inactive

What do the screens show for `C[C@@H]1CN([C@H](C)CO)C(=O)Cc2cc(NS(C)(=O)=O)ccc2O[C@@H]1CN(C)Cc1ccncc1`?
E-selectin induc: inactive; Xi reactivation: inactive

What do the screens show for `Cc1noc(C)c1NC(=O)Nc1ccc2c(c1)CC(=O)N([C@@H](C)CO)C[C@H](C)[C@@H](CN(C)S(=O)(=O)c1ccccc1)O2`?
E-selectin induc: 49; Xi reactivation: inactive

How did C[C@H]1CCCCO[C@H](CN(C)C(=O)CCCN(C)C)[C@@H](C)CN([C@@H](C)CO)C(=O)c2cc(NC(=O)C3CCCCC3)ccc2O1 do in these assays?
E-selectin induc: inactive; Xi reactivation: inactive

How did CCCNC(=O)C[C@@H]1CC[C@H]2[C@H](COc3ccc(NC(=O)Nc4cccc(C)c4)cc3C(=O)N2C)O1 do in these assays?
E-selectin induc: inactive; Xi reactivation: inactive

What do the screens show for `C[C@H]1CN([C@@H](C)CO)C(=O)c2cc(NC(=O)Cn3cnnn3)ccc2O[C@H]1CN(C)S(=O)(=O)c1ccccc1`?
E-selectin induc: 36; Xi reactivation: inactive

What do the screens show for `CCC(=O)N/N=C/c1ccc(-c2ccc([N+](=O)[O-])cc2)o1`?
Xi reactivation: inactive

How did COc1ccc(/C=C/C(=O)OCCCN(C)C)cc1 do in these assays?
Xi reactivation: inactive

Results for CC(C)NC(=O)N(C)C[C@@H]1Oc2ccc(NC(=O)CCCN(C)C)cc2C(=O)N([C@@H](C)CO)C[C@@H]1C ?
E-selectin induc: inactive; Xi reactivation: inactive

How did CC(=O)Oc1ccc(-c2cc3ccc(OC(C)=O)cc3oc2=O)cc1 do in these assays?
E-selectin induc: inactive; Xi reactivation: inactive

Results for Cc1noc(C)c1NC(=O)Nc1ccc2c(c1)C(=O)N([C@H](C)CO)C[C@@H](C)[C@H](CN(C)C(=O)Nc1ccc(C(F)(F)F)cc1)O2 ?
E-selectin induc: inactive; Xi reactivation: inactive

How did O=C(CSc1nc2ncc(Br)cc2[nH]1)Nc1ccccc1-c1ccccc1 do in these assays?
Xi reactivation: inactive

How did CCCC(=O)Nc1ccc2c(c1)C(=O)N(C)[C@H]1CC[C@H](CC(=O)Nc3ccc(C)cc3)O[C@@H]1CO2 do in these assays?
E-selectin induc: inactive; Xi reactivation: inactive

Results for Cc1ccc(S(=O)(=O)Nc2cccc3c2O[C@@H](CN(C)Cc2ccc(C(F)(F)F)cc2)[C@H](C)CN([C@@H](C)CO)C3=O)cc1 ?
E-selectin induc: inactive; Xi reactivation: inactive

How did Cc1noc(C)c1NC(=O)Nc1ccc2c(c1)CC(=O)N([C@@H](C)CO)C[C@@H](C)[C@@H](CN(C)S(=O)(=O)c1ccccc1)O2 do in these assays?
E-selectin induc: inactive; Xi reactivation: inactive

What do the screens show for `C/C(=N\NC(=O)c1cc(C(C)C)[nH]n1)c1ccco1`?
E-selectin induc: 27; Xi reactivation: inactive

How did C[C@H]1CN([C@@H](C)CO)C(=O)c2cc(NC(=O)CCN3CCOCC3)ccc2O[C@@H]1CN(C)Cc1ccncc1 do in these assays?
E-selectin induc: 362; Xi reactivation: inactive

What do the screens show for `C[C@@H]1CN([C@@H](C)CO)C(=O)c2cc(N(C)C)ccc2O[C@@H]1CN(C)C(=O)Nc1cccc2ccccc12`?
E-selectin induc: 39; Xi reactivation: inactive

Screening results deposited in PubChem by Broad Institute.
